The values that follow come from ChEMBL document CHEMBL2150962, “Antimicrobial rubrolides from a South African species of Synoicum tunicate” (J Nat Prod, 2012).

Experiment [1] relates to Staphylococcus epidermidis. As to the kind of experiment: Antimicrobial activity against Staphylococcus epidermidis ATCC 35984TCC BAA-1721. It is filed as functional, organism-based. Summed up:
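Microtiter broth dilution; S. epidermidis ATCC 35984 grown in tryptic soy broth, inoculum 5 × 10⁵ cfu/mL, 16 h static incubation at 37 °C. Compound tested over 130 - 0.3 μg/mL. Technical duplicates, biological triplicate; percentage inhibition fitted by nonlinear regression to IC50.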

Experiment [2] deals with Escherichia coli. As to the kind of experiment: Antimicrobial activity against Escherichia coli O157:H7 at 100 ug/ml. It is filed as functional. Conditions: read-out: GI.
Experiment [3] has as its system Enterococcus faecalis. As to the kind of experiment: Antimicrobial activity against gentamycin- and vancomycin-resistant Enterococcus faecalis ATCC 700802 at 100 ug/ml. The conditions noted are these: read-out: GI. Format: functional.
The subject of experiment [4] is Staphylococcus aureus. Nature of the experiment: Antimicrobial activity against methicillin-resistant Staphylococcus aureus ATCC BAA-1720. It is filed as functional, organism-based.

SMILES strings stand for the structures.

Take `COc1ccc(/C=C2\OC(=O)C=C2c2ccc(O)cc2)cc1Br`: the values for the IC50 in experiment [1] and in experiment [4] were 98 µM and 256 µM, respectively. Moreover, the values for the inhibition of growth at 100 µg/mL in experiment [2] and in experiment [3] were 22% and 43%, respectively.
As for `O=C1C=C(c2ccc(O)c(Br)c2)/C(=C/c2ccc(O)c(Br)c2)O1`, the IC50 in experiment [1] was 28 µM; in experiment [4], 89 µM. Also, the inhibition of growth at 100 µg/mL is 25% in experiment [2] and 2% in experiment [3].
For `COc1ccc(/C=C2\OC(=O)C=C2c2ccc(O)c(Br)c2)cc1`, the IC50 came out at 42 µM in experiment [1] and 360 µM in experiment [4]. For the same molecule, the figures for the inhibition of growth at 100 µg/mL in experiment [2] and in experiment [3] were 14% and 2%, respectively.
Consider `O=C1C=C(c2ccc(O)c(Br)c2)/C(=C/c2ccc(O)cc2)O1`, for which the values for the IC50 in experiment [1] and in experiment [4] were 38 µM and 82 µM, respectively. Besides, the inhibition of growth at 100 µg/mL was 0% in experiment [2] and 16% in experiment [3].
Taken in the same sequence, the figures for `COc1ccc(/C=C2\OC(=O)C=C2c2ccc(O)cc2)cc1` [RUBROLIDE F] were 79 µM, 1010 µM, 15% and 47%.
With `O=C1C=C(c2ccc(O)cc2)/C(=C/c2ccc(O)cc2)O1` [RUBROLIDE E], the IC50 in experiment [1] is 21 µM; in experiment [4], 105 µM. Further, the inhibition of growth at 100 µg/mL in experiment [2] turned out to be 16%; in experiment [3] it was 89%.
